From ChEMBL document CHEMBL5223159, “Structural and Functional Characterization of Indane-Core CD4-Mimetic Compounds Substituted with Heterocyclic Amines” (ACS Med Chem Lett, 2023)
Activity calls are given as the source filed them. No cut-off for these calls is given here.

Columns and labels:
Type in all cases: functional, organism-based
[1] = tested on: Human immunodeficiency virus 1; assay: Antiviral activity against HIV-1 JRFL infected in HEK293T cells coexpressing firefly luciferase gene incubated for 1 hr; conditions: Human immunodeficiency virus 1, JRFL, HEK-293T
[2] = tested on: Human immunodeficiency virus 1; assay: Antiviral activity against HIV-1 CH58TF infected in primary CD4 T cells isolated from PBMC assessed as antibody dependent cellular toxicity (ADCC) at 50 uM by cell surface staining based assay
Procedure, shortened: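 Primary CD4 T cells from PBMC infected with HIV-1 CH58TF for 48 h, then surface-stained with 1:1000 HIV+ plasma (n = 3) plus 50 μM compound or DMSO vehicle. Bound IgG detected with Alexa Fluor 647 anti-human IgG secondary by flow cytometry. Mean ± SEM.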

[3] = tested on: Human immunodeficiency virus 1; assay: Antiviral activity against HIV-1 CH58TF infected in primary CD4 T cells isolated from PBMC assessed as antibody dependent cellular toxicity (ADCC) by measuring killing of p24+ infected cells at 50 uM FACS-based ADCC assay; conditions: T cell
Procedure, shortened: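 CH58TF-infected (48 h) primary CD4 T cells from PBMC served as targets in a FACS-based ADCC assay. Plasma from 3 HIV-1-infected individuals at 1:1000, with 50 μM compound or DMSO vehicle. Read-out is killing of p24+ infected cells. Mean ± SEM.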

[4] = tested on: Human immunodeficiency virus 1; assay: Antiviral activity against HIV-1 JRFL infected in primary CD4 T cells isolated from PBMC assessed as antibody dependent cellular toxicity (ADCC) at 50 uM by cell surface staining based assay
[5] = tested on: Amphotropic murine leukemia virus; assay: Antiviral activity against A-MLV infected in HEK293T cells coexpressing firefly luciferase gene incubated for 1 hr; conditions: HEK-293T
[6] = tested on: Human immunodeficiency virus 1; assay: Antiviral activity against HIV-1 JRFL assessed as inhibition of viral growth; conditions: Human immunodeficiency virus 1, JRFL
Procedure, shortened: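 IC50 against JRFL measured in triplicate. Where more than one triplicate experiment was run, the value is the mean IC50 with SEM and N triplicates.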

[7] = tested on: Amphotropic murine leukemia virus; assay: Antiviral activity against A-MLV assessed as inhibition of viral growth
Procedure, shortened: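 Control virus pseudotyped with amphotropic MLV Env, tested at concentrations up to 100 μM.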

Structure (SMILES) | IC50 [1] [µM] | Activity [2] | Activity [3] | other results
N=C(N)NC[C@H]1Cc2cc(CN3CC[C@@H](N)C3)ccc2[C@@H]1NC(=O)C(=O)Nc1ccc(Cl)c(F)c1 | 14 | – | – | –
N=C(N)NC[C@H]1Cc2cc(CN3CCC[C@H](C(=O)O)C3)ccc2[C@@H]1NC(=O)C(=O)Nc1ccc(Cl)c(F)c1 | 60 | – | – | –
N=C(N)NC[C@H]1Cc2cc(CN3CCC[C@@H]3C(=O)O)ccc2[C@@H]1NC(=O)C(=O)Nc1ccc(Cl)c(F)c1 | 32.4 | – | – | –
N=C(N)NC[C@H]1Cc2cc(CN3CCN(c4ccc(F)cc4F)CC3)ccc2[C@@H]1NC(=O)C(=O)Nc1ccc(Cl)c(F)c1 | 50 | – | – | –
N#CC1CCN(Cc2ccc3c(c2)C[C@H](CNC(=N)N)[C@H]3NC(=O)C(=O)Nc2ccc(Cl)c(F)c2)CC1 | 60.7 | – | – | –
N=C(N)NC[C@H]1Cc2cc(CN3CCC(C(N)=O)CC3)ccc2[C@@H]1NC(=O)C(=O)Nc1ccc(Cl)c(F)c1 | 33 | – | – | –
CNCc1ccc2c(c1)C[C@H](CNC(=N)N)[C@H]2NC(=O)C(=O)Nc1ccc(Cl)c(F)c1 | – | – | – | IC50 [6]: 9.6 µM; IC50 [7]: > 100 µM
N=C(N)NC[C@H]1Cc2cc(CN3CCC[C@H]3C(=O)O)ccc2[C@@H]1NC(=O)C(=O)Nc1ccc(Cl)c(F)c1 | 45.1 | – | – | –
N=C(N)NC[C@H]1Cc2ccccc2[C@@H]1NC(=O)C(=O)Nc1ccc(Cl)c(F)c1 | – | – | – | IC50 [6]: 66.8 µM

Second part, led by results:

IC50 [1] [µM] | Structure (SMILES) | Activity [2] | Activity [3] | other results
13.5 | N=C(N)NC[C@H]1Cc2cc(CN3CCC[C@H]3CO)ccc2[C@@H]1NC(=O)C(=O)Nc1ccc(Cl)c(F)c1 | Active | Active | –
7.5 | N=C(N)NC[C@H]1Cc2cc(CN[C@H]3CNC[C@@H]3O)ccc2[C@@H]1NC(=O)C(=O)Nc1ccc(Cl)c(F)c1 | Active | Active | –
6.4 | COC(=O)[C@@H]1C[C@@H](O)CN1Cc1ccc2c(c1)C[C@H](CNC(=N)N)[C@H]2NC(=O)C(=O)Nc1ccc(Cl)c(F)c1 | Active | inactive | Activity [4]: inactive
4 | N=C(N)NC[C@H]1Cc2cc(CN3CCCC3)ccc2[C@@H]1NC(=O)C(=O)Nc1ccc(Cl)c(F)c1 | Active | Active | IC50 [5]: > 100 µM
4 | N=C(N)NC[C@H]1Cc2cc(CN3CCNCC3)ccc2[C@@H]1NC(=O)C(=O)Nc1ccc(Cl)c(F)c1 | Active | Active | IC50 [5]: > 100 µM
12 | N=C(N)NC[C@H]1Cc2cc(CN3CCC[C@H]3C(N)=O)ccc2[C@@H]1NC(=O)C(=O)Nc1ccc(Cl)c(F)c1 | Active | Active | –
10.2 | N=C(N)NC[C@H]1Cc2cc(CN3CC[C@@H](O)C3)ccc2[C@@H]1NC(=O)C(=O)Nc1ccc(Cl)c(F)c1 | Active | Active | –
10.1 | N=C(N)NC[C@H]1Cc2cc(CN3CC[C@H](N)C3)ccc2[C@@H]1NC(=O)C(=O)Nc1ccc(Cl)c(F)c1 | – | – | –
5.5 | N=C(N)NC[C@H]1Cc2cc(CN3CCCCC3)ccc2[C@@H]1NC(=O)C(=O)Nc1ccc(Cl)c(F)c1 | – | – | IC50 [5]: > 100 µM
11.1 | N=C(N)NC[C@H]1Cc2cc(CN3CCC[C@@H]3CO)ccc2[C@@H]1NC(=O)C(=O)Nc1ccc(Cl)c(F)c1 | Active | Active | –
9.2 | N=C(N)NC[C@H]1Cc2cc(CN3CC[C@H](O)C3)ccc2[C@@H]1NC(=O)C(=O)Nc1ccc(Cl)c(F)c1 | Active | Active | –
